Shown are actives, neighbours in structure and some others; about 3.4% of the full set was active somewhere.
A3A deaminase = inhibitors of human APOBEC3A DNA deaminase. 330,000 tested, 0.41% active. AID 493011. recombinant A3A, FAM/TAMRA ssDNA deamination fluorescence. inhibition, % at 20 µM;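 active = at least 40% inhibition at 20 µM here, with at most 30% in a related deaminase screen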;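 note: plate controls were A3A with DMSO for no effect and wells lacking A3A enzyme for full effect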
Target sequence (P31941 whole entry, looked up): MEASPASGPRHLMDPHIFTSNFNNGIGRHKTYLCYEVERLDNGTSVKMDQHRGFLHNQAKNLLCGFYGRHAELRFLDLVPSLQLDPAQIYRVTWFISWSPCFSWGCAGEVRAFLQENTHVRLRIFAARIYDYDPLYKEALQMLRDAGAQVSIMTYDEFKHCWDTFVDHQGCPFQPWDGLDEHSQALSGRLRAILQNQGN
AHR activator = activators of human aryl hydrocarbon receptor; P35869; AHR-responsive luciferase reporter cells, luminescence; activation, % at 5 µM; 320,000 tested, 2.5% active; in the data active = activation above about 47%;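 note: 0% = vehicle wells and 100% = reference agonist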
APOBEC3G inh = blocks human APOBEC3G single-stranded DNA deamination; recombinant A3G, ssDNA deamination FAM/TAMRA fluorescence; inhibition, % at 20 µM; 330,000 tested, 0.28% active; AID 493012;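 active = inhibition of at least 40% at 20 µM, with no more than 30% in the related APOBEC3A deaminase screen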;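 note: plate controls were DMSO wells with A3G for no effect and wells lacking A3G enzyme for full effect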
Target sequence (Q9HC16 whole entry, looked up): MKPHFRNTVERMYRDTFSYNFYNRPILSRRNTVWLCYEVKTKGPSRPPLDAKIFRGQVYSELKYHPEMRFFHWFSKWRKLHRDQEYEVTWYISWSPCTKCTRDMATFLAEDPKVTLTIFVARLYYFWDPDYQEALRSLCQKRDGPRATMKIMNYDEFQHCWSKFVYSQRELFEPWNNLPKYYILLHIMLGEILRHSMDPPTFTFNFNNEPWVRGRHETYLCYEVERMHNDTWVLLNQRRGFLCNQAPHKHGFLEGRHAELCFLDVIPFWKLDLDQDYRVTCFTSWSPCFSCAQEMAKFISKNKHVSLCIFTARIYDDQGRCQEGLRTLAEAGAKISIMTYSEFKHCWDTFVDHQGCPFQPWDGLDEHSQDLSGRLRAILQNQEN
PolyA inhibitor = yeast polyadenylation inhibition. AID 1875. 300,000 tested, 0.02% active. activity score, % at 12 µM. S. cerevisiae SKY197-pL101 polyadenylation reporter, beta-gal luminescence; efflux-impaired pdr1/pdr3 knockout yeast; score 100 = 6 SD above DMSO;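 active = lowest replicate activity score at least 50, where 100 means six control SD above control mean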;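 note: yeast exposed to compound for 9 h at 30 °C; higher score means more reporter readthrough which indicates perturbed polyadenylation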
Arrestin-AP2 inh = inhibitors of human beta-arrestin and AP2 interaction | FITC-arrestin peptide / GST-AP2 beads, flow cytometry; AP2 beta2 appendage carries R879A mutation | inhibition, % at 10 µM | 340,000 tested, 0.31% active | AID 504490;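 active = inhibition above a set limit, near 3 SD of compounds lacking own fluorescence, cut at about 54% in these data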;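 note: plate controls were DMSO wells for no effect and 5 µM unlabelled arrestin peptide for full effect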
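Test system: GST-tagged AP2 beta2-adaptin appendage (R879A) on 4 µm glutathione beads; also added: fluorescein-tagged arrestin peptide at 50 nM final; timing: 12 min plus 1 h, RT; signal: flow cytometry, FL1 (488/535 nm); read-out: percent drop in bead-associated FITC signal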
UCH37 inh = human UCH37 deubiquitinating enzyme inhibition | Q9Y5K5 | inhibition, % (concentration not given with the values) | AID 588478 | 330,000 tested, 0.33% active | purified proteasome/UCH37, Ub-AMC cleavage fluorescence;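 active = mean inhibition over replicate wells above about 20%, limit read from the data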;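 note: 0% = compound-free wells with enzyme and 100% = wells lacking proteasome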
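system = Proteasome-associated human UCH37 deubiquitinase | amount = 0.15 nM proteasome as dispensed | medium = pH 7.4 Tris-HCl (50 mM) with ovalbumin, ATP-MgCl2, DTT | incubation = 30 min preincubation with enzyme, 25 min cleavage at room temperature | detection = AMC fluorescence 355/460 nm | read-out basis = percent inhibition | controls = no-proteasome and no-compound wells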
AHR act cf = human AHR activation, confirmation. shares compounds with AHR activator. activation, % at 9 µM. human cells, AHR-responsive luciferase reporter, luminescence. 2,300 tested, 87% active; in the data active = activation above about 49%;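 note: HepG2 hepatoma cells carrying a DRE-driven firefly luciferase reporter; 0% = vehicle wells and 100% = reference agonist wells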
PXR counter = PXR activation, counter-screen for AHR activators; 2,300 tested, 88% active; cell-based PXR reporter, luciferase luminescence; shares compounds with AHR activator; activation, % at 11.6 µM; AID 434939; in the data active = activation above about 11%;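 note: human hepatoma DPX-2 cells expressing full-length human PXR; 0% = DMSO and 100% = reference agonist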
APOBEC3A confirm = confirmation of human APOBEC3A DNA deaminase inhibitors. shares compounds with A3A deaminase. recombinant A3A, ssDNA deaminase UDG fluorescence assay. inhibition, % at 20 µM. 1,400 tested, 63% active. AID 493151;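 active = inhibition reaching a set limit, 80% of the first screen's cutoff, at 20 µM in any replicate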;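 note: plate controls were DMSO wells with A3A for no effect and wells lacking A3A enzyme for full effect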
UDG A3A counter = counter-screen for APOBEC3A inhibitors: UDG. inhibition, % at 20 µM. 1,000 tested, under 10 active. shares compounds with A3A deaminase. UDG counterscreen, FAM/TAMRA uracil oligo fluorescence; call rule not given here
A3G conf = APOBEC3G (human) deaminase inhibition, confirmed | shares compounds with APOBEC3G inh | recombinant A3G ssDNA deaminase, UDG/FAM-TAMRA fluorescence | inhibition, % at 20 µM | 890 tested, 72% active | AID 493152;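 active = inhibition reaching a set limit in any replicate at 20 µM, the limit being 80% of the first screen's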
UDG A3G counter = inhibits E. coli UDG, flagging false APOBEC3G inhibitors | shares compounds with APOBEC3G inh | UDG counterscreen, FAM/TAMRA oligo fluorescence | inhibition, % at 20 µM | 710 tested, under 10 active;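 active = compounds giving 40% or more inhibition at 20 µM in any one of the three replicates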;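 note: plate controls were DMSO wells with UDG and oligo for no effect and DMSO wells lacking both for full effect; inhibitors lower the FAM signal released by uracil excision and alkaline cleavage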
An asterisk follows results filed as active; ! = repeats disagree.

For S=c1[nH]c(-c2ccccc2)cn1/N=C/c1ccncc1 the results were A3A deaminase -17.3, AHR activator 88.5*, APOBEC3G inh 55.6*, PolyA inhibitor -4.1, Arrestin-AP2 inh 10.7, AHR act cf 134.6*, PXR counter 7.7, A3G conf 71.0* and UDG A3G counter -0.4.
CC1CC1c1ccc(/C=C(\C#N)C(=O)Nc2ccc(Cl)cc2)o1 (stereo unspecified) was read as A3A deaminase 0.1, AHR activator 89.8*, APOBEC3G inh -6.8, PolyA inhibitor 19.9, Arrestin-AP2 inh 1.2, UCH37 inh 0.5, AHR act cf 44.5 and PXR counter 44.6*.
Screening COCc1c(C(=O)NN=Cc2c[nH]c3ccccc23)nnn1-c1nonc1N returned UCH37 inh -27.0.
For COc1cc(OC)c2cc(C(=O)NN=Cc3ccccc3O)[nH]c2c1 the results were UCH37 inh -12.0.
Screening Nc1nc(-c2ccccc2)c(N=Nc2ccc(Cl)cc2)s1 returned A3A deaminase 7.1, AHR activator 119.7*, APOBEC3G inh 4.8, PolyA inhibitor -8.1, Arrestin-AP2 inh 21.3, UCH37 inh 4.7, AHR act cf 88.0* and PXR counter 13.5*.
CCC(C)N(C(=O)COc1ccccc1C#N)C1CCS(=O)(=O)C1 (stereo unspecified) was read as A3A deaminase -0.9, AHR activator 1.2, APOBEC3G inh -9.4, PolyA inhibitor -9.9, Arrestin-AP2 inh -5.3 and UCH37 inh 5.1.
`O=C(C1COc2ccccc2O1)N1CCCC1` (stereo unspecified) gave A3A deaminase -3.6, AHR activator -3.6, APOBEC3G inh -6.2, PolyA inhibitor 5.7, Arrestin-AP2 inh -8.1 and UCH37 inh 3.7.
CN1/C(=C\C(=O)C[n+]2cccc(Br)c2)C(C)(C)c2ccccc21 was read as A3A deaminase 3.5, AHR activator -0.5, APOBEC3G inh -4.8, PolyA inhibitor -3.6, Arrestin-AP2 inh -0.9 and UCH37 inh 17.3.
Screening CC1=CC(C)C(C=Nn2cnnc2)C(C)C1 (stereo unspecified) returned UCH37 inh 3.7.
Screening O=C(NN=Cc1sc(N2CCCCC2)nc1-c1cccs1)c1cccnc1 returned UCH37 inh -1.9.
For COc1ccc(NC(=O)c2ccccc2C)cc1 the results were A3A deaminase -4.8, AHR activator -0.1, APOBEC3G inh -5.8, PolyA inhibitor -5.4, Arrestin-AP2 inh 8.7 and UCH37 inh 1.9.
For O=C(CN(Cc1ccc(F)cc1)S(=O)(=O)c1ccccc1)N1CCCCC1 the results were A3A deaminase -2.0, AHR activator -0.8, APOBEC3G inh 81.1*, PolyA inhibitor 6.9, Arrestin-AP2 inh 3.4, UCH37 inh 0.6, A3G conf -21.6 and UDG A3G counter -1.1.
`Cc1ccn(CCC(=O)N2CCc3ccccc32)n1` gave A3A deaminase 90.9*, AHR activator 13.3, APOBEC3G inh -2.2, PolyA inhibitor 4.3, Arrestin-AP2 inh -20.1, UCH37 inh 0.8, APOBEC3A confirm -8.0 and UDG A3A counter -0.7.
CCn1ncc(Br)c1C(=O)Nc1ccc(Cl)cn1 was read as A3A deaminase -4.7, AHR activator 104.6*, APOBEC3G inh -6.7, PolyA inhibitor -20.6, Arrestin-AP2 inh 6.9, UCH37 inh 3.5, AHR act cf 115.0* and PXR counter 44.7*.
Screening Cn1ncc(Cl)c1C(=O)Nc1sc2c(c1C(N)=O)CCC2 returned A3A deaminase 2.2, AHR activator 121.1*, APOBEC3G inh 1.6, PolyA inhibitor -24.6, Arrestin-AP2 inh -2.9, AHR act cf 96.4* and PXR counter 136.6*.
For O=C(CCN1C(=O)/C(=C/c2ccccc2)SC1=S)NNC(=O)c1ccncc1 the results were A3A deaminase -1.7, AHR activator 120.0*, APOBEC3G inh -8.8, PolyA inhibitor -20.8, Arrestin-AP2 inh -2.9, UCH37 inh 4.5, AHR act cf 14.9 and PXR counter 5.4.
`COC(=O)c1[nH]c2ccc(Br)cc2c1NC(=O)CN1CCN(C2CCCCC2)CC1` gave A3A deaminase 46.5*, AHR activator 5.0, APOBEC3G inh 20.6, PolyA inhibitor 5.3, Arrestin-AP2 inh 13.8, UCH37 inh 2.8 and APOBEC3A confirm 27.6.
For CC1CCCC(NC(=O)NC(=O)COC(=O)c2ccc(O)cc2O)C1C (stereo unspecified) the results were A3A deaminase 84.6*, AHR activator -0.6, APOBEC3G inh 5.0, Arrestin-AP2 inh -6.2, UCH37 inh 2.2, APOBEC3A confirm 32.6* and UDG A3A counter -2.3.
Screening C#CCn1cc(/C=N/NC(=O)COc2cccc3cccnc23)c2ccccc21 returned A3A deaminase 64.5*, AHR activator 103.4*, APOBEC3G inh 11.9, PolyA inhibitor 1.3, Arrestin-AP2 inh -10.9, AHR act cf 62.6*, APOBEC3A confirm 47.2* and UDG A3A counter -2.0.
`c1ccc2[nH]c(-c3ccnc4ccccc34)nc2c1` gave A3A deaminase 98.3*!, AHR activator 90.1*, APOBEC3G inh -0.6, PolyA inhibitor -25.3, Arrestin-AP2 inh 4.5, UCH37 inh -130.5, AHR act cf 155.8*, PXR counter 25.7* and APOBEC3A confirm 10.0.
